Experimental data reported in ChEMBL document CHEMBL1828582, “Synthesis and Na+/H+ exchanger inhibitory activity of benzoylguanidine derivatives” (Eur J Med Chem, 2011).

Legend:
[1] = Antiischemic activity against Na2S2O4-induced hypoxia/reoxygenation cell injury in neonatal rat primary cardiac myocytes assessed as increase in cell survival rate at 10^-6 mol/L by MTT assay; format: functional, Cardiac muscle cell
Outline: (§1)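 Neonatal rat primary cardiomyocytes, six wells per group. Hypoxia induced with 50 mmol/L Na2S2O4 in serum-free DMEM for 2 h, then reoxygenated 4 h in DMEM with 10% serum. Drug added in serum-free DMEM 1 h before reoxygenation, final 10^-6, 10^-5, 10^-4 mol/L. MTT (5 mg/mL) for 4 h, formazan dissolved in DMSO, A490. Survival = treated OD/normal control OD.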

[2] = Antiischemic activity against Na2S2O4-induced hypoxia/reoxygenation cell injury in neonatal rat primary cardiac myocytes assessed as increase in cell survival rate at 10^-5 mol/L by MTT assay; format: functional, Cardiac muscle cell; outline: as §1
[3] = Antiischemic activity against Na2S2O4-induced hypoxia/reoxygenation cell injury in neonatal rat primary cardiac myocytes assessed as increase in cell survival rate at 10^-4 mol/L by MTT assay; format: functional, Cardiac muscle cell; outline: as §1
[4] = Antiischemic activity against Na2S2O4-induced hypoxia/reoxygenation cell injury in neonatal rat primary cardiac myocytes assessed as cell viability at 10^-6 mol/L by MTT assay; format: functional; details: Cardiac muscle cell; outline: as §1
[5] = Antiischemic activity against Na2S2O4-induced hypoxia/reoxygenation cell injury in neonatal rat primary cardiac myocytes assessed as cell viability at 10^-5 mol/L by MTT assay; format: functional; details: Cardiac muscle cell; outline: as §1
[6] = Antiischemic activity against Na2S2O4-induced hypoxia/reoxygenation cell injury in neonatal rat primary cardiac myocytes assessed as cell viability at 10^-4 mol/L by MTT assay; format: functional; details: Cardiac muscle cell; outline: as §1

SMILES	Activity [1] [%]	Activity [2] [%]	Activity [3] [%]	MTT OD at 1 µM [4] [absorbance]	MTT OD at 10 µM [5] [absorbance]	MTT OD at 100 µM [6] [absorbance]
COc1ccc(CN2CCN(Cc3ccc(C(=O)N=C(N)N)cc3[N+](=O)[O-])CC2)c(OC)c1OC	50.41	59.78	69.24	0.37	0.44	0.532
COc1ccc(CN2CCN(CCOc3ccc(C(=O)NC(=N)N)cc3NC(=O)c3ccccc3[N+](=O)[O-])CC2)c(OC)c1OC	48.05	51.45	56.48	0.353	0.379	0.434
COc1ccc(CN2CCN(CCOc3ccc(C(=O)NC(=N)N)cc3NC(=O)c3ccc(Cl)cc3Cl)CC2)c(OC)c1OC	49.27	55.52	58.33	0.362	0.409	0.488
COc1ccc(CN2CCN(CCOc3ccc(C(=O)NC(=N)N)cc3NC(=O)c3sccc3C)CC2)c(OC)c1OC	53.22	61.63	72.41	0.391	0.454	0.556
